This sample holds only a part of the variants without activity.
B1: tRNA (parent)
chain: GUUCCGUUGGCGUAAUGGUAACGCGUCUCCCUCCUAAGGAGAAGACUGCGGGUUCGAGUCCCGUACGGAACG

Variants of: B1
Test: yeast fitness relative to wild type (ratio to wild type); higher = fitter; tRNA-Arg(CCU), competitive growth, 37 C, YPD
Summary of the method: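 Genotype frequency changes were the basis for Darwinian fitness relative to wild type. The frequencies came from 100-nucleotide paired-end sequencing of gene amplicons from the start population and each end population of pooled yeast strains with tRNA-Arg(CCU) gene variants at the native locus. Competition ran in YPD at 37°C for 24 hours in six replicates, genotypes needed ≥ 100 starting reads, and estimates < 0.5 were set to 0.5.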

Variant | yeast fitness
G52C A57C G63C | 0.519
U16G A42G A69C A70G | ≤ 0.5
G6A A21G U32C U59G C66U A70C | ≤ 0.5
A21U C24U C27A A37C A40U G67C | 0.54
C27A A40C A43G | ≤ 0.5
A15C A21U C24A C33A C66A | ≤ 0.5
G48C C49U A65U A69U | ≤ 0.5
U7C G18A U35A A43U U54C A65G | ≤ 0.5
C4G C11U | 0.967
U19A C55A C61U | ≤ 0.5
A15G C30U C33A G41C C46U G48C | 0.551
U28C A45G | 0.948
C11U G12A A15C C31A G51A | ≤ 0.5
U35C A57C G68C | ≤ 0.5
C29A A45U U59C | 0.721
G9C U32A | 0.648
U2C C4U G48A | 0.538
U47C A70C | 1.07
C24G A36C C46U G52A | 0.637
U3A C66U | 0.891
C5A C11U U13G C29G C33A C46A | 0.575
G10A G18A A36G U53A A70G | ≤ 0.5
A14U A20C C24A | 0.554
U19A A57U G67C | 0.556

Variant | yeast fitness
G10C G50A U59A | ≤ 0.5
U7G C66U | 0.893
G6C G9A A21U U28G C34U | ≤ 0.5
U3G U8C A15U C49A | 0.597
C11U A21C C27G G39C C66U | ≤ 0.5
C11A A21C C31A G58A | ≤ 0.5
U3C G6C A14U G25A G38A U47A A69C | ≤ 0.5
G9A A37C U54C G67C | ≤ 0.5
U3C U19C A20G | 0.663
G6C A14G A20C U54A A57C | ≤ 0.5
A20G C27G A40U | ≤ 0.5
C4U C46U | 1.01
C4G C11A U28G U47G C49G U53G C55G | ≤ 0.5
C34A A36C | 0.511
G38A G50A | 0.859
A40G A45G U53A | ≤ 0.5
U19A C24G C27U C30A G52C G56A | ≤ 0.5
A21G C33U G51C | ≤ 0.5
C4A A20U C24U U26G C27U A36C A45U C55G | 0.607
G10A C33U A65U | ≤ 0.5
A45U C49G C55G G67C | 0.532
C5A G52C G67U A69U | ≤ 0.5
U3C C4U C24U C62U A69U | 0.638
G18A C22A C46G U53A C61G A70C | 0.583

Variant | yeast fitness
C4U A65C G68A | 1.03
C24U C30A | 0.898
C11G A42C A57U | 0.564
C27A U64A A69C | 0.703
C22G U47C | 0.89
G6A G18C C49A C61G | ≤ 0.5
G17A G18A A20C A21G G50A C55G A69U | 0.642
A42G A70C | 0.853
A20C A37G C49G U53A C60U | 0.527
A43G C66U G68A | 0.585
U16C C22U G25A C31G G52A | 0.589
A20G A36U G63C U64C | 0.666
A15G C34U A42G C49A | ≤ 0.5
C29A G48C A69C | 0.531
C4A C5U U8C U47C U64A | ≤ 0.5
C11A C33U C60G | 0.531
A14G C31U A42U A69U | 0.544
U8C C29U G38C A40C | ≤ 0.5
C5U C11A A21G A40U G68C | ≤ 0.5
A42C A43C | 1.02
U13A G23C C27G | 0.504
C11U A21C A37U A42G A69C A70G | ≤ 0.5
U13C A14C C60U C62U U64A | ≤ 0.5
U13C A14U A36U G38A A43U G67A | ≤ 0.5

Variant | yeast fitness
G6A U8C C31G C60G | ≤ 0.5
C27A U54A | 0.727
C22U U47A | 0.77
G10C A21G G56A | ≤ 0.5
U35C C60U | 0.546
C4U G18A G23C C24G C46G A57G | ≤ 0.5
U2A G6A C27G A42U A43U | ≤ 0.5
C27U C29U A36C | ≤ 0.5
G38C C66A | 0.561
U3A C33G C34G U35A G44A | 0.556
C5A G12A C60G | ≤ 0.5
U8C G50A C66A | ≤ 0.5
A21G C49U A70G | 0.817
G48C A65G | 1.01
C5U U19C C22U | 0.721
A45C C55U A69U | 0.753
C29U A36C A43C C60A | ≤ 0.5
C5U A42G | 0.728
G17C G18C C22A C60A C66U | 0.561
U2C U16C A36G C55U | ≤ 0.5
A21C C29A G52A C61U | ≤ 0.5
C5U C49U C61A | ≤ 0.5
U16C U32C G41C G50A C61G | 0.567
G17A U53G | 0.595

Variant | yeast fitness
U7C A20C C34A G63C | ≤ 0.5
C22G C30U | 0.817
G10A A15G C34G G68A | ≤ 0.5
C34A G52C C60G | 0.544
A14U A65U | 0.639
C27A G63A | 0.88
C5U G17C U26G G67A | 0.565
A21U C24G C29G C49U | ≤ 0.5
U32C A37U G44A A70G | ≤ 0.5
C22G C49G G68A | 0.529
C30A A65G G67C | 0.526
U3C C24G A43C G48A G58A G68C | ≤ 0.5
U28A G52A U54A | ≤ 0.5
C5G U13A C22G C29G A40U C62U | ≤ 0.5
A37U A70C | 0.917
A45C G51C U54C A57G | ≤ 0.5
A40U U59C | 0.913
C5G G39A U47G C49G C66U A69C | 0.57
C34G C46U C49U | ≤ 0.5
G9A C22U U53G | 0.555
C22G U35A U47C C55U A69C | 0.542
A42G A43G | 0.766
U2G G38A G52C C61A | 0.555
U7A G23C C49G C66A | ≤ 0.5

Variant | yeast fitness
A36C G56A | 0.61
A15U G23C A45U G52A | ≤ 0.5
G44A A45C C49G | 0.983
A15U G18A A40C A43C C46G A69C | ≤ 0.5
G18A G52A C55G | 0.571
C27A C31A G52A U54C G58C A70G | ≤ 0.5
C4A G12C A37G G38A | ≤ 0.5
G6A A45G A69C | 0.748
U19G C29U C49U | ≤ 0.5
U19C G23A A37C A65G | ≤ 0.5
C29G G51C | 0.55
G50A G67A | 0.818
C5U U16G U64C | 0.932
G9C G18A C22G C29U U32G A57U | ≤ 0.5
G6A A15C C27G G44C C49A U64A | 0.538
U3C G9A A14G C66U | ≤ 0.5
G17C C27U A65G | 0.598
U2C G9A C24G C30U C62U | ≤ 0.5
U26C C33G A42C G67C | ≤ 0.5
U16C C29U A36U C66U G67A | ≤ 0.5
A15G G17A C30A U47C | ≤ 0.5
C11G G12C A21G U35A G51A | 0.732
U19C A45U C46U A57U | ≤ 0.5
C30U G38A C60G | 0.537

Variant | yeast fitness
G56A A65U G67A | ≤ 0.5
U13A A42C G68C | 0.529
U7G C29A | 0.649
A57C G58C U59G C66U | 0.606
C24G U32A A43G G50A A65C | ≤ 0.5
U2A U16C G44C G52A | ≤ 0.5
A14C A21U A40G A65C | 0.621
A15U C30G A36C C60A C61U | ≤ 0.5
G9C | 0.853
U2A C11A C31U | ≤ 0.5
G17U C55U A70G | ≤ 0.5
A15C G17A G68A | ≤ 0.5
G12A U28C A40C G48A | 0.61
U28A C34U G52A | ≤ 0.5
U13A U28A U47G C62U A65U | ≤ 0.5
U2G A45U C60U | 0.549
C5U G6C A20U A45U | ≤ 0.5
U16A C33G | 0.612
A36C A37C A65C | ≤ 0.5
C5G C33G C55U | 0.875
G18C C31G A42G | 0.505
G10A C49U A69U | ≤ 0.5
C24U G38C C62G | 0.623
